Measurements as given in ChEMBL document CHEMBL1128232, “Synthesis of novel thiol-containing citric acid analogues. Kinetic evaluation of these and other potential active-site-directed and mechanism-based inhibitors of ATP citrate lyase” (J Med Chem, 1995).

What was measured:
ATP-citrate synthase [1] = target: T1, ATP-citrate synthase (Rattus norvegicus, UniProt P16638); assay: Irreversible inactivation was evaluated against rat ATP-Citrate Lyase; nd= Time dependent inactivation was not detectable above thermal decay rate of 5.0 x10E-3 1/h at 2 mM inhibitor at […]; not detectable
T1 sequence (P16638 whole entry): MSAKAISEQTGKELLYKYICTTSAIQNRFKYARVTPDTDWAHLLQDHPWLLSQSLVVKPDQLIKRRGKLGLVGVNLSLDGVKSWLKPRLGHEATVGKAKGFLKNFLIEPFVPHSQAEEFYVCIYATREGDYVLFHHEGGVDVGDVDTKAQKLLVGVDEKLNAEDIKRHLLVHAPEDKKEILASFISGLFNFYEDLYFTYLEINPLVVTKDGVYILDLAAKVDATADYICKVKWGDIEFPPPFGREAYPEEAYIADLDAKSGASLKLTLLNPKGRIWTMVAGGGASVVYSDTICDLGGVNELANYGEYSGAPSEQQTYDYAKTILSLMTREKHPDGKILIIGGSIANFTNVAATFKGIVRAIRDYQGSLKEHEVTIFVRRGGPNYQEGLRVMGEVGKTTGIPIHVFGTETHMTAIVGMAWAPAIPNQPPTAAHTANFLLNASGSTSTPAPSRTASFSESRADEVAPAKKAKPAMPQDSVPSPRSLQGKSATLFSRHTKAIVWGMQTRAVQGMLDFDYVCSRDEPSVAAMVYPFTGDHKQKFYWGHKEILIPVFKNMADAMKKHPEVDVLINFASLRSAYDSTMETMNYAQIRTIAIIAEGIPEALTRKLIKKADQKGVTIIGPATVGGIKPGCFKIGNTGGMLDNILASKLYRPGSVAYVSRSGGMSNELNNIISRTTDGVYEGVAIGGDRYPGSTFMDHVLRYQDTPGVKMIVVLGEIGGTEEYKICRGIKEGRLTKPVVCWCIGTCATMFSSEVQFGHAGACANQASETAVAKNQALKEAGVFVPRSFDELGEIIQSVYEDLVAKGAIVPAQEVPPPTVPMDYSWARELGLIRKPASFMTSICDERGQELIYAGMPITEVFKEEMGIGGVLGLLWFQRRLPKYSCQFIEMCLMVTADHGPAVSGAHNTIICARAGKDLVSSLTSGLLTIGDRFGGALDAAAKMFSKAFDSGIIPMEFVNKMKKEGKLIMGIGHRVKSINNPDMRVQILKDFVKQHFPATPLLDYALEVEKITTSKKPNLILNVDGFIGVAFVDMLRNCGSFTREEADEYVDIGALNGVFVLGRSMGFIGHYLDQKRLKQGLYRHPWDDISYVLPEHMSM
How it was run: (§1)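 Rat liver ATP citrate lyase (purified) incubated with 2 mM inhibitor at 25 °C in Tris-HCl pH 8.0; aliquots withdrawn over 48 h and placed directly into assay cocktail with saturating substrate. Remaining activity read as carbon–carbon cleavage of citrate to detect time-dependent inactivation.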

ATP-citrate synthase [2] = target: T1, ATP-citrate synthase; assay: Reversible binding potential for rat ATP-Citrate Lyase as carbon-carbon bond cleavage activity in citrate substrate
How it was run: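 Purified rat liver enzyme; carbon–carbon cleavage activity measured at 1.0 mM citrate (equal to Km). Ki derived by fitting rate data to the competitive inhibition equation, which reduces under these conditions to V = Vmax/(2 + [I]/Ki).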

ATP-citrate synthase [3] = target: T1, ATP-citrate synthase; assay: Irreversible inactivation of rat ATP-Citrate Lyase; nd=not detectable; how it was run: as §1

| SMILES | Ki (ATP-citrate synthase [1]) | Ki (ATP-citrate synthase [2]) [µM] | Ki (ATP-citrate synthase [3]) |
| --- | --- | --- | --- |
| O=C(O)C[C@@](O)(C(=O)O)[C@H](O)C(=O)O | Not detectable | 0.15 |  |
| O=C(O)C[C@@](O)(C(=O)O)[C@H](S)C(=O)O |  | 58 | Not detectable |
| O=C(O)C[C@]1(C(=O)O)O[C@@H]1C(=O)O |  | 400 | Not detectable |
| O=C(O)CC(S)(CC(=O)O)C(=O)O |  | 295 | Not detectable |
| O=C(O)/C=C(/CC(=O)O)C(=O)O |  | > 1000 | Not detectable |
| CSSC(CC(=O)O)(CC(=O)O)C(=O)O |  | 480 | Not detectable |
| CSS[C@H](C(=O)O)[C@@](O)(CC(=O)O)C(=O)O |  | 34 | Not detectable |
| O=C(O)/C=C(\CC(=O)O)C(=O)O [ACONITIC ACID] |  | > 1000 | Not detectable |
| C=C(CC(=O)O)C(=O)O [ITACONATE] |  | > 1000 | Not detectable |

Other lines, results leading:

| Ki (ATP-citrate synthase [1]) | Ki (ATP-citrate synthase [2]) [µM] | Ki (ATP-citrate synthase [3]) | SMILES |
| --- | --- | --- | --- |
|  | 18 | Not detectable | O=C(O)C[C@]1(C(=O)O)O[C@H]1C(=O)O |
|  | 150 | Not detectable | O=C(O)C[C@@](O)(C(=O)O)[C@@H](S)C(=O)O |
|  | 340 | Not detectable | O=C1C[C@@](C(=O)O)([C@@H](Cl)C(=O)O)O1 |
|  | 29 | Not detectable | O=C(O)C[C@@](O)(C(=O)O)[C@@H](Cl)C(=O)O |
